MrgX1 allo act = human MrgX1 positive allosteric modulation, primary screen. Q96LB2. MrgX1-HEK293, Fluo-4 calcium flux, FDSS; hits give high values. B-score at 10 µM. actives 0.63% (n = 310,000);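 active = plate-corrected calcium response at least 3 library SD above typical, normal starting fluorescence, not activating the receptor alone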;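 also: compound read alongside a low EC10 to EC30 dose of BAM8-22 agonist; peak minus trough fluorescence over baseline measured at the second addition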
Target sequence (Q96LB2 whole entry, looked up): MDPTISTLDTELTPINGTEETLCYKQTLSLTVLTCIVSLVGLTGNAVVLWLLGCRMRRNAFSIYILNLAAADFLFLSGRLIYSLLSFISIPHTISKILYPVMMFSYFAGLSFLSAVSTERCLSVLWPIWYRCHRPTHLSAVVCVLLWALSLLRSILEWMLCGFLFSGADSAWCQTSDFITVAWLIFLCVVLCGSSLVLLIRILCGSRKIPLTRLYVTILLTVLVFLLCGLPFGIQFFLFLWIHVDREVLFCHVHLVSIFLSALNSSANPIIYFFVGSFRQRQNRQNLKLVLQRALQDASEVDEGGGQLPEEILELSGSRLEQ
RGS4 inh = human RGS4 inhibition | AID 463165 | HEK293 M3R/RGS4 inducible, Fluo-4 calcium flux; hits give high values; triggered by carbachol at its EC20 | B-score at 10 µM | P49798 | actives 0.45% (n = 310,000);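 active = B-score, a plate-corrected calcium signal, over three deviations above library mean, with baseline fluorescence within five deviations of library mean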;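 also: RGS4 expression induced by doxycycline in cells with stable M3 receptor; B-score is computed from the integrated fluorescence ratio over baseline after carbachol; higher B-score means a larger calcium signal and so more RGS4 inhibition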
MrgX1 ag = activates human MrgX1 receptor signaling | Q96LB2 | MrgX1-HEK293 cells, Fluo-4 calcium fluorescence, agonist mode; hits give high values | B-score at 10 µM | actives 0.44% (n = 310,000) | AID 588627;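 active = calcium response B-score plate-corrected fluorescence ratio at least 3 library SD, with starting fluorescence B-score inside 5 SD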
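Material: HEK293 cells stably expressing human MrgX1 receptor | Quantity: 15,000 cells per well | Times: Cells plated overnight, dye loaded 0.5 h 37 °C, 0.5 h room temperature | Measured by: Kinetic Fluo-4 NW fluorescence of intracellular calcium | Control set: Positive and negative controls per plate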
RGS4 act = RGS4 potentiation or activation. B-score at 10 µM. HEK293 M3R/inducible RGS4, carbachol calcium flux Fluo4; hits give low values. actives 0.92% (n = 310,000);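 active = B-score of the integrated calcium signal more than 4 SD below the library mean, with starting fluorescence not abnormally high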;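 also: negative B-score means reduced calcium response which marks RGS4 activation or potentiation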
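Test system: HEK293 cells with stable M3R and inducible RGS4; also added: carbachol at ECmax as muscarinic agonist stimulus; schedule: dye loading 30 min 37 °C, buffer rest 30 min RT; technique: kinetic calcium fluorescence imaging with Fluo4-AM dye, 2 µM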
MrgX1 antagonist = blocks BAM8-22 activation of human MrgX1 receptor; actives 1.3% (n = 310,000); Q96LB2; B-score at 10 µM; MRGX1-HEK293 calcium flux, Fluo-4, BAM8-22 antagonism; hits give low values;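 active = calcium-response B-score plate-corrected more than 3 library SD below zero, starting fluorescence within 5 deviations, no agonist response on first addition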;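 also: peak minus trough fluorescence over baseline after final BAM8-22 challenge near maximal dose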
MrgX1 ant reconf = reconfirmed antagonist of human MrgX1 receptor signaling | actives 19% (n = 2,300) | shares compounds with MrgX1 antagonist | AID 602420 | MrgX1-HEK293, BAM8-22 calcium flux, Fluo-4; hits give low values | remaining BAM8-22 calcium response % of control (hits give low values), % at 10 µM;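 active = remaining agonist calcium response no higher than 100% minus 3 SD of agonist-only control wells, with starting fluorescence near control levels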;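 also: agonist BAM8-22 given at a near maximal EC90 to ECmax level; peak minus minimum fluorescence divided by baseline after agonist addition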
HEK293 Ca flux = MrgX1 antagonist counter-screen hit in parental HEK293 cells; fluorescence ratio F(max-min)/F0 at 10 µM; shares compounds with MrgX1 antagonist; Fluo-4 calcium fluorescence, FDSS; actives 2% (n = 4,000);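 active = duplicate-averaged calcium fluorescence ratio at least three times the standard deviation of buffer wells, a nonspecific response in parental cells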
HEK293 Ca counter = counter-screen for MrgX1 allosteric activators: effect in parental HEK293 cells; shares compounds with MrgX1 antagonist; parental HEK293 calcium flux, Fluo-4 fluorescence ratio; hits give high values; fluorescence ratio F(max-min)/F0 at 10 µM; actives 0.4% (n = 4,000);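 active = calcium fluorescence ratio, averaged over duplicates, at least 3 SD of the buffer-well ratio, meaning a nonspecific response in receptor-free cells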;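 also: untransfected parental HEK293 lacking MrgX1 used as counterscreen for MrgX1 allosteric activators; fluorescence change taken during the second addition on a kinetic imager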
HEK293 Ca cntr2 = counter-screen for MrgX1 activators: effect in parental HEK293 cells; shares compounds with MrgX1 antagonist; Fluo-4 calcium fluorescence (FDSS); hits give high values; fluorescence ratio F(max-min)/F0 at 10 µM; actives 8.7% (n = 4,000); AID 624115;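 active = calcium fluorescence ratio at least three times the spread of buffer wells, meaning a non-specific response in parental cells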
An asterisk follows results filed as active; i = inactive; / = no result given. The list is not random: actives were taken first. Their share in the collection is about 3.5%.

SMILES	MrgX1 allo act	RGS4 inh	MrgX1 ag	RGS4 act	MrgX1 antagonist	MrgX1 ant reconf	HEK293 Ca flux	HEK293 Ca counter	HEK293 Ca cntr2
O=C(c1ccccc1)N1CCN(c2ncccn2)CC1	i	i	i	i	i	/	/	/	/
CC1C(=O)NN=C1C(=O)N/N=C/c1cccs1 (stereo unspecified)	i	i	i	i	-11*	i	i	i	i
Cc1ccc(Cl)cc1NC(=O)[C@@H]1CCC(=O)N1C1OC(=O)c2ccccc21 (stereo partly specified)	i	i	i	i	-9.9*	84%*	i	i	i
COC(=O)[C@@H](NC(=O)c1ccc2c(c1)S(=O)(=O)c1ccccc1C2=O)C(C)C	i	i	i	i	-4.7*	i	i	i	i
O=S1(=O)CCOC[C@H](c2ccccc2)N1Cc1ccccc1F	i	i	i	i	-6.5*	i	i	i	i
O=C(COc1ccc([N+](=O)[O-])cc1)Nc1cccc2nsnc12	i	i	i	i	i	/	/	/	/
CC(NC(=O)CSc1nnc(-c2cccnc2)n1N)c1ccccc1 (stereo unspecified)	i	i	i	i	-4.6*	i	i	i	i
COc1ccc(C(=O)COc2ccc(F)cc2)c(O)c1C	i	i	i	i	i	/	/	/	/
Cc1cc(F)ccc1NC(=O)c1cc(S(=O)(=O)N2CCc3ccccc32)cn1C	i	i	i	i	-5.3*	i	i	i	i
CC1Cc2ccccc2N1C(=O)CSc1nnc(Cn2nnc3ccccc32)n1C (stereo unspecified)	i	i	i	i	-6.9*	i	i	i	i
Cc1cccc(OCC(=O)Nc2ccc(CN3CCOCC3)cc2)c1C	i	i	i	i	-6.7*	i	i	i	i
CCN(CC)C(=O)Cn1cc(C(=O)C(=O)NCc2ccccn2)c2ccccc21	i	i	i	i	i	/	/	/	/
Cc1[nH]ccc(=O)c1OCc1c(Cl)cccc1Cl	i	i	i	i	-6.7*	i	i	i	i
COc1cc(NC(=S)NC(=O)c2ccc(C(C)(C)C)cc2)ccc1NC(=O)c1cccs1	i	i	i	i	-6.2*	81%*	i	i	i
COc1ccc(CCN=C(N)NS(=O)(=O)c2ccc(C)c(C)c2)cc1OC	i	i	i	i	i	/	/	/	/
CC1=C(C#N)CCC(=O)N1Cc1ccc(C)cc1	i	i	i	i	-7.7*	i	i	i	i
Cc1ccc(-n2c(-c3ccc(Br)cc3)c[n+]3c2CCc2ccc4cccnc4c2-3)cc1	i	i	i	i	-11*	19%*	i	i	i
CCn1c(-c2cc(-c3ccc(C)c(C)c3)nc3ccccc23)n[nH]c1=S	i	i	i	i	i	/	/	/	/
CCOc1ccccc1N(CC(=O)Nc1ccccc1F)S(=O)(=O)c1ccccc1	i	i	i	i	i	/	/	/	/
COc1ccccc1NC(=O)c1ccc2nc(C)c(C)nc2c1	i	i	i	i	-8.1*	i	i	i	i
Cc1cc(NC(=O)COc2ccc(C(C)(C)C)cc2)no1	/	i	/	i	/	/	/	/	/
CCN(CC)C(=O)CSc1nc2cc3c(cc2c(=O)n1Cc1ccc(OC)cc1)OCO3	i	i	i	i	i	/	/	/	/
Cn1c(SCC(=O)Nc2ccc(C(N)=O)cc2)nc2c(c1=O)SCC2	i	i	i	i	i	/	/	/	/
